Test results published in ChEMBL document CHEMBL4834419 (J Med Chem, 2021).
Active and inactive are the calls of the source. The calls are words filed in the database; no cut-off is given here.

Legend:
[1] = target: T1, Retinoic acid receptor RXR-alpha (Homo sapiens, UniProt P19793); experiment: Agonist activity at human RXRalpha transfected in human HEK293T cells co-expressing pFR/pRL-Luc incubated for 14 to 16 hrs by hybrid reporter gene assay; format: cell-based
T1 sequence (P19793 whole entry): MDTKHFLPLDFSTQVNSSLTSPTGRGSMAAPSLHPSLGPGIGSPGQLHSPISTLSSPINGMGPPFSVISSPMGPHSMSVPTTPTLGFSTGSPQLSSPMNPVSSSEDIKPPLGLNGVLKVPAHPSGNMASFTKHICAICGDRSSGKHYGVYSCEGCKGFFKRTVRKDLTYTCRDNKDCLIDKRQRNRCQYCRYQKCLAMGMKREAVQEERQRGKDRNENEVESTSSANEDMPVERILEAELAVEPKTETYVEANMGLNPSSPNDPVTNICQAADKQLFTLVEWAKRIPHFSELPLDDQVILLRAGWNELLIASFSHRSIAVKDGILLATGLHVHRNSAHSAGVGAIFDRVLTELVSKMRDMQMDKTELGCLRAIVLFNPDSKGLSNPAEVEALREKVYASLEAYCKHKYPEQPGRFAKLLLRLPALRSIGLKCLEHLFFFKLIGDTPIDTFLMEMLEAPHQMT

[2] = target: T2, Retinoic acid receptor RXR-beta (Homo sapiens, UniProt P28702); experiment: Agonist activity at human RXRbeta transfected in human HEK293T cells co-expressing pFR/pRL-Luc incubated for 14 to 16 hrs by hybrid reporter gene assay; format: cell-based
T2 sequence (P28702 whole entry): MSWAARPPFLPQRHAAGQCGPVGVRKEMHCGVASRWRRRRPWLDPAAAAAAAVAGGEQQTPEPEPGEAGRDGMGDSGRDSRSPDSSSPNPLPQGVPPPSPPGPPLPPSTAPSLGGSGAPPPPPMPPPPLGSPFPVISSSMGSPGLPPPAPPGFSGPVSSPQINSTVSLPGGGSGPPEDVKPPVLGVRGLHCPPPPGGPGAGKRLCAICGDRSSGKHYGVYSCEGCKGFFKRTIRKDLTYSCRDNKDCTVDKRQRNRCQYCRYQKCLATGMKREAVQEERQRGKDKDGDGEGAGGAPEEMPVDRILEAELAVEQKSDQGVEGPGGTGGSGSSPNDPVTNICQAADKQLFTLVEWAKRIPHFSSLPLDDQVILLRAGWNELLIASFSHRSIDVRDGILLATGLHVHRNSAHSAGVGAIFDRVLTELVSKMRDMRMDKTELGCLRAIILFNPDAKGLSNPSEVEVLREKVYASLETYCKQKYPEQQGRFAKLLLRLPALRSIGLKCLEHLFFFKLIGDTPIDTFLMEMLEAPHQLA

[3] = target: T3, Retinoic acid receptor RXR-gamma (Homo sapiens, UniProt P48443); experiment: Agonist activity at human RXRgamma transfected in human HEK293T cells co-expressing pFR/pRL-Luc incubated for 14 to 16 hrs by hybrid reporter gene assay; format: cell-based
T3 sequence (P48443 whole entry): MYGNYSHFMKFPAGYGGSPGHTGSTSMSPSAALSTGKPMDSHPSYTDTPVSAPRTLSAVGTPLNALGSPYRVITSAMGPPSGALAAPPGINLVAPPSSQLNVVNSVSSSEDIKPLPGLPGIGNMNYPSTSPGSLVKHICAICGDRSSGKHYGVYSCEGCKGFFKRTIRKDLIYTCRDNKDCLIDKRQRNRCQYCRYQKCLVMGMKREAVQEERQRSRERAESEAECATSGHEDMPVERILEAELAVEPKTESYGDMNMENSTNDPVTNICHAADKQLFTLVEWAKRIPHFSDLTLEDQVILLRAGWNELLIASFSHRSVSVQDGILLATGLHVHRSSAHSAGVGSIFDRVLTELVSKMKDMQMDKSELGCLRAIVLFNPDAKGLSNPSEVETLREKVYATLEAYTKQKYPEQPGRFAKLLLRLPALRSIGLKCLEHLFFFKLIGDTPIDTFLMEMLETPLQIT

[4] = target: T4, Retinoic acid receptor RXR-alpha (Homo sapiens) (UniProt P19793); experiment: Agonist activity at human RXRalpha transfected in human HEK293T cells co-expressing pFR/pRL-Luc at 30 uM incubated for 14 to 16 hrs by hybrid reporter gene assay; format: cell-based; details: time 14-16 hrs
T4 sequence (whole entry): T1 sequence (P19793 whole entry)
Method in brief: (§1)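 Gal4 hybrid reporter assay in HEK293T cells, seeded 24 h before transfection (Lipofectamine LTX, Opti-MEM) with pFR-Luc, pRL-SV40 and pFA-CMV plasmid carrying the hinge region and LBD of the human receptor. After 5 h, compound added in 0.1% DMSO, with 0.1% DMSO alone as untreated control. Dual-Glo luciferase read after 14−16 h; firefly/renilla normalized; duplicates, ≥2 independent experiments.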

[5] = target: T5, Retinoic acid receptor RXR-beta (Homo sapiens) (UniProt P28702); experiment: Agonist activity at human RXRbeta transfected in human HEK293T cells co-expressing pFR/pRL-Luc at 30 uM incubated for 14 to 16 hrs by hybrid reporter gene assay; format: cell-based; details: time 14-16 hrs; method in brief: as §1
T5 sequence (whole entry): T2 sequence (P28702 whole entry)

[6] = target: T6, Retinoic acid receptor RXR-gamma (Homo sapiens) (UniProt P48443); experiment: Agonist activity at human RXRgamma transfected in human HEK293T cells co-expressing pFR/pRL-Luc at 30 uM incubated for 14 to 16 hrs by hybrid reporter gene assay; format: cell-based; details: time 14-16 hrs; method in brief: as §1
T6 sequence (whole entry): T3 sequence (P48443 whole entry)

[7] = target: T6, Retinoic acid receptor RXR-gamma (Homo sapiens); experiment: Agonist activity at human RXRgamma transfected in human HEK293T cells co-expressing pFR/pRL-Luc at 50 uM incubated for 14 to 16 hrs by hybrid reporter gene assay; format: cell-based; details: time 14-16 hrs; method in brief: as §1
[8] = Metabolic stability in Sprague-Dawley rat liver microsomes assessed as compound degradation at 10 uM incubated for 60 min by HPLC analysis; format: ADME; details: 1 h
Method in brief: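 Compound at 10 μM final in 0.1 M phosphate, pH 7.4, was preincubated 5 min at 37 °C with an NADPH-regenerating system. Sprague-Dawley rat liver microsomes were then added. Reactions were stopped with ice-cold methanol at 0, 15, 30 and 60 min and remaining compound quantified by HPLC against an external calibration. Controls: no NADPH, heat-inactivated microsomes. Three independent experiments.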

| Compound | EC50 [1] [nM] | EC50 [2] [nM] | EC50 [3] [nM] | other results |
| --- | --- | --- | --- | --- |
| O=C(O)CCc1nc(-c2ccccc2)c(-c2cccc(C(F)(F)F)c2)o1 | 70 | 80 | 300 |  |
| O=C(O)c1nc(-c2ccccc2)c(-c2ccccc2)o1 | > 50000 | > 50000 | > 50000 |  |
| N#Cc1ccc(-n2nc(CCC(=O)O)cc2-c2cc(Cl)cc(Cl)c2)cc1 | 7700 | 2000 | 6000 |  |
| O=C(O)Cc1nc(-c2ccccc2)c(-c2ccccc2)o1 |  |  |  | Activity [4]: inactive; Activity [5]: inactive; Activity [6]: inactive |
| O=C(O)CCc1nc(-c2cc(Cl)cc(Cl)c2)c(-c2ccccc2)o1 |  | 3400 | 2800 |  |
| Cc1ccc(-n2nc(CCC(=O)O)cc2-c2cc(Cl)cc(Cl)c2)cc1 | 2500 | 1400 | 3000 |  |
| O=C(O)CCc1nc(-c2ccc(Cl)c(Cl)c2)c(-c2ccccc2)o1 | 620 | 1300 | 4500 |  |
| COc1ccc(-n2nc(CCC(=O)O)cc2-c2cc(Cl)cc(Cl)c2)cc1 | 1600 | 1400 | 4000 |  |
| Cc1ccccc1-c1oc(CCC(=O)O)nc1-c1ccccc1 | 16900 |  | > 30000 |  |
| O=C(O)CCCCc1nc(-c2ccccc2)c(-c2ccccc2)o1 | 8400 | 12400 |  | Activity [7]: inactive |
| O=C(O)CCc1nc(-c2ccccc2)c(-c2ccccc2)o1 [OXAPROZIN] |  | 25000 | 40100 |  |
| O=C(O)CCc1nc(-c2ccccc2)c(-c2cc(F)cc(F)c2)o1 |  | 50 |  |  |
| Cc1cc(C)cc(-c2oc(CCC(=O)O)nc2-c2ccccc2)c1 | 300 | 900 |  |  |
| O=C(O)CCc1nc(-c2ccc(Cl)cc2)c(-c2cc(Cl)cc(Cl)c2)o1 | 180 | 290 | 400 |  |
| O=C(O)CCc1nc(-c2ccccc2)c(-c2cccc(Cl)c2Cl)o1 | 1200 |  | 3200 |  |
| O=C(O)CCc1cc(-c2cc(C(F)(F)F)cc(C(F)(F)F)c2)n(-c2ccc(Cl)cc2)n1 |  | 270 | 460 |  |
| O=C(O)CCCc1cc(-c2cc(Cl)cc(Cl)c2)n(-c2ccc(Cl)cc2)n1 | 1300 | 1100 | 3000 |  |
| O=C(O)CCc1nc(-c2ccccc2)c(-c2cc(Cl)cc(Cl)c2)o1 | 60 | 50 | 200 | Stabilty [8]: Stable |
| O=C(O)CCc1cc(-c2cc(Cl)cc(Cl)c2)n(-c2ccc(F)cc2)n1 | 430 | 470 | 1640 |  |
| Cn1ccc(-n2nc(CCC(=O)O)cc2-c2cc(Cl)cc(Cl)c2)n1 | > 30000 | > 30000 | > 30000 |  |
| Cc1ccc(-c2oc(CCC(=O)O)nc2-c2ccccc2)cc1 | 1000 | 1600 | > 10000 |  |
| O=C(O)CCc1nc(-c2ccccc2)c(-c2cccc(Cl)c2)o1 |  | 600 |  |  |

| Compound | EC50 [1] [nM] | EC50 [2] [nM] | EC50 [3] [nM] | other results |
| --- | --- | --- | --- | --- |
| O=C(O)CCc1nc(-c2ccccc2Cl)c(-c2ccccc2)o1 | 36000 | 48000 |  | Activity [7]: inactive |
| O=C(O)CCc1nc(-c2ccc(Cl)cc2)c(-c2ccccc2)o1 | 1300 | 2400 | 1400 |  |
| Cc1ccc(-c2nc(CCC(=O)O)oc2-c2ccccc2)cc1 |  | 14400 | > 100000 |  |
| O=C(O)CCc1ncc(-c2ccccc2)o1 |  |  |  | Activity [4]: inactive; Activity [5]: inactive; Activity [6]: inactive |
| O=C(O)CCc1nc(-c2ccccc2)c(-c2ccccc2Cl)o1 | 17000 | 19100 |  | Activity [7]: inactive |
| Cc1ccccc1-c1nc(CCC(=O)O)oc1-c1ccccc1 | 6500 | 39000 | 25000 |  |
| O=C(O)CCc1nc(-c2cc(Cl)cc(Cl)c2)c(-c2cc(Cl)cc(Cl)c2)o1 | 1030 | 1500 |  |  |
| O=C(O)CCc1cc(-c2cc(Cl)cc(Cl)c2)n(-c2cccc(Cl)c2)n1 | 3100 | 2000 | 3500 |  |
| O=C(O)CCCc1nc(-c2ccccc2)c(-c2ccccc2)o1 | 7900 | 13500 | 43000 |  |
| CC(C)(C)c1cc(-c2oc(CCC(=O)O)nc2-c2ccccc2)cc(C(C)(C)C)c1 |  | 130 | 500 |  |
| O=C(O)CCc1nc(-c2ccccc2)co1 |  |  |  | Activity [4]: inactive; Activity [5]: inactive; Activity [6]: inactive |
| O=C(O)CCc1nc(-c2ccccc2)c(-c2ccc(Cl)cc2)o1 |  |  | 19000 |  |
| Cc1cccc(-c2oc(CCC(=O)O)nc2-c2ccccc2)c1 | 500 | 900 | 3500 |  |
| O=C(O)CCc1nc(-c2cccc(Cl)c2)c(-c2ccccc2)o1 | 1900 | 2900 | 6700 |  |
| NC(=O)CCc1nc(-c2ccccc2)c(-c2ccccc2)o1 |  |  |  | Activity [4]: inactive; Activity [5]: inactive; Activity [6]: inactive |
| O=C(O)CCc1nc(-c2ccccc2)c(-c2ccc(Cl)c(Cl)c2)o1 | 510 | 870 | 1500 |  |
| O=C(O)CCc1cc(-c2cc(Cl)cc(Cl)c2)n(-c2ccccc2)n1 |  |  | 1600 |  |
| O=C(O)CCCc1nc(-c2ccccc2)c(-c2cc(Cl)cc(Cl)c2)o1 | 480 | 500 | 1300 |  |
| O=C(O)CCc1nc(-c2ccccc2)c(-c2cc(Cl)ccc2Cl)o1 | 5800 | 1400 | > 20000 |  |
| COc1cccc(-c2oc(CCC(=O)O)nc2-c2ccccc2)c1 | 1400 | 1800 | > 10000 |  |
| Cc1cccc(-c2nc(CCC(=O)O)oc2-c2ccccc2)c1 |  | 4800 |  |  |
